Results on 16 compounds are retold here after ChEMBL document CHEMBL4392853, “Characterising covalent warhead reactivity” (Bioorg Med Chem, 2019).

The source made the active and inactive calls. The calls are words filed in the database; no cut-off is given here.

A short description of assay [1]: Reversible drug reactivity against serine in PBS buffer by NMR assay. The method, boiled down:
(§1)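 NMR time-course following the warhead in solution with serine, with the amino acid at 10x the warhead concentration (pseudo-first-order). Run at pH 7.4. The rate constant was taken from the gradient of the line. Single determinations.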

A short description of assay [2]: Drug reactivity against serine in PBS buffer by NMR assay. In short, it runs like this: as §1
A short description of assay [3]: Reversible drug reactivity against cysteine in PBS buffer by NMR assay. In short, it runs like this:
(§2)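 Warhead reactivity toward cysteine was tracked by NMR, measuring the amount of warhead remaining in solution over time. Cysteine was used at 10x the warhead concentration, giving pseudo-first-order conditions. The rate constant is the gradient of the fitted line. Runs were at pH 7.4 and also at pH 9.8. Two warheads were run in triplicate and averaged; the others were run once.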

Assay [4] in a line: Drug reactivity against cysteine in PBS buffer by NMR assay. In short, it runs like this:
as §2

Assay [5] can be described thus: Irreversible drug reactivity against cysteine in PBS buffer by NMR assay. In short, it runs like this: as §2
Assay [6] can be described thus: Irreversible drug reactivity against serine in PBS buffer by NMR assay. In short, it runs like this: as §1
A short description of assay [7]: Drug reactivity against cysteine in PBS buffer assessed as half life by NMR assay.
Assay [8] is described as follows: Drug reactivity against cysteine in PBS buffer assessed as rate constant by NMR assay. The method, boiled down: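 Warhead reacted in solution with cysteine held at 10x the warhead concentration, giving pseudo-first-order kinetics. Remaining warhead was followed over time by NMR, and the rate constant was taken from the gradient of the line. Runs were at pH 7.4 and also at pH 9.8. Two warheads were run in triplicate and averaged; all others were run once.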

On to `N#Cc1ncccn1`, for which the outcome in assay [1], in assay [2], in assay [3] and in assay [4] was Active.

As for `C#CC(=O)c1ccccc1`, the result in assay [1], in assay [2], in assay [3] and in assay [4] was Active.

Take `N#Cc1ccccc1`: the outcome in assay [1] and in assay [3] was Active. Also, the outcome in assay [2] and in assay [4] was inactive.

Regarding `C=CC(=O)c1ccccc1`, the outcome in assay [1], in assay [2], in assay [3] and in assay [4] was Active.

In the case of `O=C(c1ccccc1)C(F)(F)F`, the result in assay [1] and in assay [3] was Active. For the same compound, the result in assay [2] and in assay [4] was inactive.

Take `COC(=O)Nc1ccccc1`: the outcome in assay [2] and in assay [4] was Active.

As for `CN(C)C/C=C/C(=O)Nc1ccccc1`, the outcome in assay [1], in assay [2], in assay [3] and in assay [4] was Active.

Consider `N#Cc1ccccn1`, for which the outcome in assay [1] and in assay [3] was Active. For the same compound, the result in assay [2] and in assay [4] was inactive.

With `c1ccc(C2CO2)cc1` (stereo not drawn), the outcome in assay [1], in assay [2], in assay [3] and in assay [4] was Active.

For `O=C1CC(c2ccccc2)N1` (stereo not drawn), the outcome in assay [5] and in assay [6] was Active. Also, the result in assay [2] and in assay [4] was inactive.

Take `C=CS(=O)(=O)Nc1ccccc1`: the result in assay [1], in assay [2], in assay [3] and in assay [4] was Active. Moreover, the T1/2 in assay [7] is 17.2 min. Moreover, the K in assay [8] turned out to be 6.73 ×10⁻⁴ /s.

Turning to `O=C1CCN1c1ccccc1`, the outcome in assay [5] and in assay [6] was Active. In addition, the result in assay [2] and in assay [4] was inactive.

As for `OB1OCc2ccccc21`, the result in assay [1] and in assay [3] was Active. Besides, the outcome in assay [2] and in assay [4] was inactive.

For `O=S(=O)(F)c1ccccc1`, the result in assay [2] and in assay [4] was Active.

Turning to `C=CC(=O)Nc1ccccc1`, the outcome in assay [1], in assay [2], in assay [3] and in assay [4] was Active. Besides, in assay [8], the K was 8.38 ×10⁻⁵ /s.

Take `CC1(C)S[C@@H]2[C@H](N)C(=O)N2[C@H]1C(=O)O`: the outcome in assay [5] and in assay [6] was Active. The outcome in assay [2] and in assay [4] was inactive.
